Drawing on ChEMBL document CHEMBL1123718, “Analogues and derivatives of tenoxicam. 1. Synthesis and antiinflammatory activity of analogues with different residues on the ring nitrogen and the amide nitrogen” (1987), this text covers ED30, ED100 and ED50 for 17 molecules.

In assay [1] the test system is Rattus norvegicus. The assay can be described thus: Anti-inflammatory activity was assessed by estimating kaolin-induced edema in rat hind paw, by administering orally. The assay is classed as functional. The settings on record: po. An outline of the steps: (§1)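 Female Füllinsdorf albino rats (about 70 g) got 0.1 mL of 10% kaolin suspension s.c. into the right hind paw. Drug in 0.5% tragacanth was given po 0.5 h before and 3.5 h after kaolin. Paw diameter was measured, and edema inhibition was expressed as % of controls. A phenylbutazone 30 mg/kg po validation group ran in each set. ED30 came from group means graphically, or from logit analysis with 95% CI.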

Assay [2] has as its system Rattus norvegicus. As to the kind of experiment: Anti-inflammatory activity was assessed by estimating threshold pain response after oral administration to rats. The assay is classed as functional. An outline of the steps:
(§2)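 Kaolin paw model in female Füllinsdorf rats (about 70 g): 0.1 mL of 10% kaolin s.c. into the right hind paw, with oral drug in 0.5% tragacanth at 0.5 h before and 3.5 h after. Pressure pain threshold was measured after kaolin, and its increase was expressed as % of controls. ED100 was read graphically from group means, or by logit analysis with 95% CI.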

The test system of assay [3] is Rattus norvegicus. As to the kind of experiment: Ulcerogenic potential was assessed in a rat model by the enhancement of stress-induced gastric mucosal lesions after oral administration. The assay is classed as functional. The settings on record: Gastric mucosa. An outline of the steps:
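Female Füllinsdorf albino rats (about 160 g) were starved 24 h and given drug po in 0.5% tragacanth. They then had 2 h cold-water stress (22.5 °C) and were sacrificed. Rats with macroscopic gastric mucosal erosions were counted. ED50 was defined as the dose giving lesions in 50% of animals and calculated by probit analysis with 95% CI.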

Assay [4] concerns Rattus norvegicus. The assay can be described thus: Anti-inflammatory activity was assessed by estimating threshold pain response after oral administration to rats; NE denotes not effective up to 100 mg/kg. On the set-up: dose 100 mg/kg. The class given is functional, organism-based. An outline of the steps:
as §2

Assay [5] deals with Rattus norvegicus. The assay can be described thus: Anti-inflammatory activity was assessed by estimating kaolin-induced edema in rat hind paw, by administering orally;NE denotes not effective up to 100 mg/kg. The class given is functional, organism-based. On the set-up: dose 100 mg/kg. An outline of the steps:
as §1

Assay [6] relates to Rattus norvegicus. As to the kind of experiment: Anti-inflammatory activity was assessed by estimating kaolin-induced edema in rat hind paw, by administering orally;NE not effective up to 100 mg/kg. On the set-up: dose 100 mg/kg. The class given is functional, organism-based. An outline of the steps:
as §1

Assay [7] deals with Rattus norvegicus. The assay can be described thus: Anti-inflammatory activity was assessed by estimating threshold pain response after oral administration to rats;NE not effective up to 100 mg/kg. The assay is classed as functional, organism-based. On the set-up: dose 100 mg/kg. An outline of the steps: as §2
The subject of assay [8] is Rattus norvegicus. As to the kind of experiment: Anti-inflammatory activity was assessed by estimating kaolin-induced edema in rat hind paw, by administering orally; NE not effective up to 100 mg/kg. The assay is classed as functional, organism-based. On the set-up: dose 100 mg/kg. An outline of the steps:
as §1

Assay [9] has as its system Rattus norvegicus. As to the kind of experiment: Anti-inflammatory activity was assessed by estimating threshold pain response after oral administration to rats; NE not effective up to 100 mg/kg. The class given is functional, organism-based. On the set-up: dose 100 mg/kg. An outline of the steps:
as §2

Assay [10] concerns Rattus norvegicus. The assay can be described thus: Anti-inflammatory activity was assessed by estimating kaolin-induced edema in rat ind paw, by administering orally. The assay is classed as functional. The settings on record: po. An outline of the steps: as §1

Bounds are passed on as bounds.

Usually ED50 stands for the midpoint of the dose-response relation. `CN1C(C(=O)Nc2ccccn2)=C(O)c2ccccc2S1(=O)=O` [PIROXICAM]: in assay [1], the ED30 is 1.9 mg/kg. Moreover, in [2], the ED100 is 4 mg/kg. Further, the median effective dose (ED50) in assay [3] turned out to be 0.5 mg/kg.

Regarding `Cc1cccc(NC(=O)C2=C(O)c3sccc3S(=O)(=O)N2C)n1`, the ED30 in [1] was 30 mg/kg. In addition, in [2], the ED100 is 27.4 mg/kg. In addition, the ED50 in assay [3] came to 0.5 mg/kg.

In the case of `CN1C(C(=O)Nc2ccccc2)=C(O)c2sccc2S1(=O)=O`, the ED30 in [1] was above 100 mg/kg. Besides, the ED100 in assay [2] is 75 mg/kg.

On to `CN1C(C(=O)Nc2ccncc2)=C(O)c2sccc2S1(=O)=O`, for which, in assay [4], the ED100 entry was “No effect”. Also, the ED30 entry in assay [5] was “No effect”.

`Cc1noc(NC(=O)C2=C(O)c3sccc3S(=O)(=O)N2C)c1C`: in assay [6], the ED30 entry was “No effect”. Also, the ED100 result in assay [7] was “No effect”.

Regarding `Cc1cccc(NC(=O)C2=C(O)c3sccc3S(=O)(=O)N2C)c1`, the ED30 in assay [1] is 43.4 mg/kg. In addition, the ED100 in assay [2] is 3.9 mg/kg. Further, the ED50 in assay [3] came to 7 mg/kg.

As for `CN1C(C(=O)Nc2cnccn2)=C(O)c2sccc2S1(=O)=O`, the ED30 in assay [1] is 70 mg/kg. Also, the ED100 in assay [2] was 56 mg/kg. Moreover, the ED50 in assay [3] is 1.8 mg/kg.

Take `CCN1C(C(=O)Nc2ccccn2)=C(O)c2sccc2S1(=O)=O`: the ED30 result in [6] is “No effect”. Further, in [2], the ED100 is 24 mg/kg.

Regarding `Cc1cc(NC(=O)C2=C(O)c3sccc3S(=O)(=O)N2C)nc(C)n1`, the ED30 entry in assay [8] was “No effect”. For the same molecule, in assay [9], the ED100 entry is “No effect”.

On to `Cc1cc(NC(=O)C2=C(O)c3sccc3S(=O)(=O)N2C)no1`, for which the ED30 in [1] is 20 mg/kg. In addition, in [2], the ED100 is 24 mg/kg.

As for `O=C(Nc1ccccn1)C1=C(O)c2sccc2S(=O)(=O)N1`, in [1], the ED30 was above 100 mg/kg. The ED100 in [2] is above 100 mg/kg.

`CN1C(C(=O)Nc2ccccn2)=C(O)c2sccc2S1(=O)=O` [TENOXICAM]: in assay [1], the ED30 is 2.6 mg/kg. For the same molecule, the ED100 in [2] was 5.3 mg/kg. Also, the median effective dose (ED50) in assay [3] came out at 0.7 mg/kg.

Consider `CN1C(C(=O)Nc2cccc(Cl)c2)=C(O)c2sccc2S1(=O)=O`, for which, in assay [1], the ED30 is above 100 mg/kg. Moreover, the ED100 in assay [2] was above 100 mg/kg.

Consider `CN1C(C(=O)Nc2ncccn2)=C(O)c2sccc2S1(=O)=O`, for which the ED30 result in assay [6] was “No effect”. Besides, the ED100 entry in [9] is “No effect”.

Take `CN1C(C(=O)Nc2cccnc2)=C(O)c2sccc2S1(=O)=O`: in assay [10], the ED30 is 63.7 mg/kg. Moreover, the ED100 in assay [2] is above 100 mg/kg. Besides, in assay [3], the ED50 amounted to 6.3 mg/kg.

With `CN1C(C(=O)Nc2nccs2)=C(O)c2sccc2S1(=O)=O`, in assay [1], the ED30 was 20 mg/kg. The ED100 in assay [2] was 14 mg/kg. Besides, in assay [3], the 50% effective dose (ED50) came to 2.2 mg/kg.

As to `CN1C(C(=O)Nc2ccc(O)cc2)=C(O)c2sccc2S1(=O)=O`, the ED100 result in [4] was “No effect”. Besides, the ED30 result in [5] was “No effect”.
